One assay deals with Neuraminidase (Influenza A virus, UniProt B4URF0). Briefly: Inhibition of human Influenza A virus A/PR/8/34(H1N1) sialidase by fluorescence spectrophotometry. Set-up: species or system Influenza A virus (A/Puerto Rico/8/1934(H1N1)). An outline of the steps:
(§1)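 Influenza A virus suspension in saline (HAU = 26) as sialidase source; mixed with glycodendrimer and 4-MU-Neu5Ac (0.4 mM final) in 20 mM acetate buffer pH 5.2; 37 °C, 30 min; stopped with 100 mM carbonate buffer pH 10.7; released 4-MU fluorescence ex 355/em 460 nm. IC50 read graphically from % inhibition vs concentration, in mM per monomeric sugar unit.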

For assay [1], the target named is Neuraminidase (Influenza A virus (A/Memphis/1/1971(H3N2)), UniProt P03471). The assay is described as follows: Inhibition of human influenza A/Memphis/1/71(H3N2) sialidase by fluorescence spectrophotometry. A digest of the protocol:
as §1

Chain of Neuraminidase (Influenza A virus (A/Memphis/1/1971(H3N2)), UniProt P03471) (P03471 whole entry): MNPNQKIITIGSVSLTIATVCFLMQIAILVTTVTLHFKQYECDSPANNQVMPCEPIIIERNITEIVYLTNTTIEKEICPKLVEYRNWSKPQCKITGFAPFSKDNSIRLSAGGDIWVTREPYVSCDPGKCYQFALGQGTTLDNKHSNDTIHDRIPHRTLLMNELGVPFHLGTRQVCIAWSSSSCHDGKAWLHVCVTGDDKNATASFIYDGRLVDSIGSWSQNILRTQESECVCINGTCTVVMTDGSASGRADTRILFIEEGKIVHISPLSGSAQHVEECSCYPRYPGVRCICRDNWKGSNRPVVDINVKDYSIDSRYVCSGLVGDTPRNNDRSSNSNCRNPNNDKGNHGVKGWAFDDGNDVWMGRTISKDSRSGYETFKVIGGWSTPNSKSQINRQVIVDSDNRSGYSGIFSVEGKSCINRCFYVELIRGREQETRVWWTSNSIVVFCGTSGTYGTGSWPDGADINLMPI
Chain of Neuraminidase (B4URF0 whole entry): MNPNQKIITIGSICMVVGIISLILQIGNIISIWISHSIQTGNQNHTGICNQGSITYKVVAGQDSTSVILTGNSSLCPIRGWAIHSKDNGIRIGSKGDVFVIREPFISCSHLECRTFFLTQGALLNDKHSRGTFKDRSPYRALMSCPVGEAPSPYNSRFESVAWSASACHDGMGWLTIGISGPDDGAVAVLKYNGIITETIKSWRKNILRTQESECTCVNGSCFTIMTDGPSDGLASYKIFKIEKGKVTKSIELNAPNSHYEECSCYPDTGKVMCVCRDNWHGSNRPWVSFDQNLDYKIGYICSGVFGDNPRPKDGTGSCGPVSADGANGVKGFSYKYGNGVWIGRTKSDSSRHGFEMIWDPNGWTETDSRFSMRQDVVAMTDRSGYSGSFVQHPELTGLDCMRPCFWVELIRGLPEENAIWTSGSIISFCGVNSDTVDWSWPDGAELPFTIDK

The term IC50 denotes the concentration at which inhibition is half-maximal. Consider `CC(=O)N[C@H]1[C@H]([C@H](O)[C@H](O)CO)O[C@@](SCCCCCSCCCOCCC[Si](CCCOCCCSCCCCCS[C@]2(C(=O)O)C[C@H](O)[C@@H](NC(C)=O)[C@H]([C@H](O)[C@H](O)CO)O2)(CCCOCCCSCCCCCS[C@]2(C(=O)O)C[C@H](O)[C@@H](NC(C)=O)[C@H]([C@H](O)[C@H](O)CO)O2)CCCOCCCSCCCCCS[C@]2(C(=O)O)C[C@H](O)[C@@H](NC(C)=O)[C@H]([C@H](O)[C@H](O)CO)O2)(C(=O)O)C[C@@H]1O`, for which the IC50 (against Neuraminidase; in assay [1]) was 5 mM each time.
`CC(=O)N[C@H]1[C@H]([C@H](O)[C@H](O)CO)O[C@@](SCCCCCSCCCCCC(=O)NCCC[Si](CCCNC(=O)CCCCCSCCCCCS[C@]2(C(=O)O)C[C@H](O)[C@@H](NC(C)=O)[C@H]([C@H](O)[C@H](O)CO)O2)(CCCNC(=O)CCCCCSCCCCCS[C@]2(C(=O)O)C[C@H](O)[C@@H](NC(C)=O)[C@H]([C@H](O)[C@H](O)CO)O2)c2ccccc2)(C(=O)O)C[C@@H]1O`: the IC50 against Neuraminidase was found to be 2.7 mM; in assay [1] it was 7.1 mM.
Consider `CC(=O)N[C@H]1[C@H]([C@H](O)[C@H](O)CO)O[C@@](SCCCCCSCCCOCCC[Si](CCCOCCCSCCCCCS[C@]2(C(=O)O)C[C@H](O)[C@@H](NC(C)=O)[C@H]([C@H](O)[C@H](O)CO)O2)(CCCOCCCSCCCCCS[C@]2(C(=O)O)C[C@H](O)[C@@H](NC(C)=O)[C@H]([C@H](O)[C@H](O)CO)O2)CCC[Si](C)(C)CCC[Si](CCCOCCCSCCCCCS[C@]2(C(=O)O)C[C@H](O)[C@@H](NC(C)=O)[C@H]([C@H](O)[C@H](O)CO)O2)(CCCOCCCSCCCCCS[C@]2(C(=O)O)C[C@H](O)[C@@H](NC(C)=O)[C@H]([C@H](O)[C@H](O)CO)O2)CCCOCCCSCCCCCS[C@]2(C(=O)O)C[C@H](O)[C@@H](NC(C)=O)[C@H]([C@H](O)[C@H](O)CO)O2)(C(=O)O)C[C@@H]1O`, for which the IC50 against Neuraminidase is 5 mM; in assay [1], 1.25 mM.
`CC(=O)N[C@H]1[C@H]([C@H](O)[C@H](O)CO)O[C@@](SCCCCCSCCCCCC(=O)NCCC[Si](CCCNC(=O)CCCCCSCCCCCS[C@]2(C(=O)O)C[C@H](O)[C@@H](NC(C)=O)[C@H]([C@H](O)[C@H](O)CO)O2)(CCCNC(=O)CCCCCSCCCCCS[C@]2(C(=O)O)C[C@H](O)[C@@H](NC(C)=O)[C@H]([C@H](O)[C@H](O)CO)O2)CCC[Si](CCC[Si](CCCNC(=O)CCCCCSCCCCCS[C@]2(C(=O)O)C[C@H](O)[C@@H](NC(C)=O)[C@H]([C@H](O)[C@H](O)CO)O2)(CCCNC(=O)CCCCCSCCCCCS[C@]2(C(=O)O)C[C@H](O)[C@@H](NC(C)=O)[C@H]([C@H](O)[C@H](O)CO)O2)CCCNC(=O)CCCCCSCCCCCS[C@]2(C(=O)O)C[C@H](O)[C@@H](NC(C)=O)[C@H]([C@H](O)[C@H](O)CO)O2)(CCC[Si](CCCNC(=O)CCCCCSCCCCCS[C@]2(C(=O)O)C[C@H](O)[C@@H](NC(C)=O)[C@H]([C@H](O)[C@H](O)CO)O2)(CCCNC(=O)CCCCCSCCCCCS[C@]2(C(=O)O)C[C@H](O)[C@@H](NC(C)=O)[C@H]([C@H](O)[C@H](O)CO)O2)CCCNC(=O)CCCCCSCCCCCS[C@]2(C(=O)O)C[C@H](O)[C@@H](NC(C)=O)[C@H]([C@H](O)[C@H](O)CO)O2)CCC[Si](CCCNC(=O)CCCCCSCCCCCS[C@]2(C(=O)O)C[C@H](O)[C@@H](NC(C)=O)[C@H]([C@H](O)[C@H](O)CO)O2)(CCCNC(=O)CCCCCSCCCCCS[C@]2(C(=O)O)C[C@H](O)[C@@H](NC(C)=O)[C@H]([C@H](O)[C@H](O)CO)O2)CCCNC(=O)CCCCCSCCCCCS[C@]2(C(=O)O)C[C@H](O)[C@@H](NC(C)=O)[C@H]([C@H](O)[C@H](O)CO)O2)(C(=O)O)C[C@@H]1O` returned an IC50 at Neuraminidase of 7.2 mM. In other words, the millimolar range.
As for `CC(=O)N[C@H]1[C@H]([C@H](O)[C@H](O)CO)O[C@@](SCCCCCSCCCOCCC[Si](CCCOCCCSCCCCCS[C@]2(C(=O)O)C[C@H](O)[C@@H](NC(C)=O)[C@H]([C@H](O)[C@H](O)CO)O2)(CCCOCCCSCCCCCS[C@]2(C(=O)O)C[C@H](O)[C@@H](NC(C)=O)[C@H]([C@H](O)[C@H](O)CO)O2)c2ccccc2)(C(=O)O)C[C@@H]1O`, the IC50 (at Neuraminidase; in assay [1]) was 5 mM in each case.
As to `CC(=O)N[C@H]1[C@H]([C@H](O)[C@H](O)CO)O[C@@](SCCCCCSCCC[Si](CCCSCCCCCS[C@]2(C(=O)O)C[C@H](O)[C@@H](NC(C)=O)[C@H]([C@H](O)[C@H](O)CO)O2)(CCCSCCCCCS[C@]2(C(=O)O)C[C@H](O)[C@@H](NC(C)=O)[C@H]([C@H](O)[C@H](O)CO)O2)CCC[Si](CCC[Si](CCCSCCCCCS[C@]2(C(=O)O)C[C@H](O)[C@@H](NC(C)=O)[C@H]([C@H](O)[C@H](O)CO)O2)(CCCSCCCCCS[C@]2(C(=O)O)C[C@H](O)[C@@H](NC(C)=O)[C@H]([C@H](O)[C@H](O)CO)O2)CCCSCCCCCS[C@]2(C(=O)O)C[C@H](O)[C@@H](NC(C)=O)[C@H]([C@H](O)[C@H](O)CO)O2)(CCC[Si](CCCSCCCCCS[C@]2(C(=O)O)C[C@H](O)[C@@H](NC(C)=O)[C@H]([C@H](O)[C@H](O)CO)O2)(CCCSCCCCCS[C@]2(C(=O)O)C[C@H](O)[C@@H](NC(C)=O)[C@H]([C@H](O)[C@H](O)CO)O2)CCCSCCCCCS[C@]2(C(=O)O)C[C@H](O)[C@@H](NC(C)=O)[C@H]([C@H](O)[C@H](O)CO)O2)CCC[Si](CCCSCCCCCS[C@]2(C(=O)O)C[C@H](O)[C@@H](NC(C)=O)[C@H]([C@H](O)[C@H](O)CO)O2)(CCCSCCCCCS[C@]2(C(=O)O)C[C@H](O)[C@@H](NC(C)=O)[C@H]([C@H](O)[C@H](O)CO)O2)CCCSCCCCCS[C@]2(C(=O)O)C[C@H](O)[C@@H](NC(C)=O)[C@H]([C@H](O)[C@H](O)CO)O2)(C(=O)O)C[C@@H]1O`, the IC50 was 5 mM against Neuraminidase and 7 mM in assay [1].
Take `CC(=O)N[C@H]1[C@H]([C@H](O)[C@H](O)CO)O[C@@](SCCCCCSCCCOCCC[Si](CCCOCCCSCCCCCS[C@]2(C(=O)O)C[C@H](O)[C@@H](NC(C)=O)[C@H]([C@H](O)[C@H](O)CO)O2)(CCCOCCCSCCCCCS[C@]2(C(=O)O)C[C@H](O)[C@@H](NC(C)=O)[C@H]([C@H](O)[C@H](O)CO)O2)CCC[Si](CCC[Si](CCCOCCCSCCCCCS[C@]2(C(=O)O)C[C@H](O)[C@@H](NC(C)=O)[C@H]([C@H](O)[C@H](O)CO)O2)(CCCOCCCSCCCCCS[C@]2(C(=O)O)C[C@H](O)[C@@H](NC(C)=O)[C@H]([C@H](O)[C@H](O)CO)O2)CCCOCCCSCCCCCS[C@]2(C(=O)O)C[C@H](O)[C@@H](NC(C)=O)[C@H]([C@H](O)[C@H](O)CO)O2)(CCC[Si](CCCOCCCSCCCCCS[C@]2(C(=O)O)C[C@H](O)[C@@H](NC(C)=O)[C@H]([C@H](O)[C@H](O)CO)O2)(CCCOCCCSCCCCCS[C@]2(C(=O)O)C[C@H](O)[C@@H](NC(C)=O)[C@H]([C@H](O)[C@H](O)CO)O2)CCCOCCCSCCCCCS[C@]2(C(=O)O)C[C@H](O)[C@@H](NC(C)=O)[C@H]([C@H](O)[C@H](O)CO)O2)CCC[Si](CCCOCCCSCCCCCS[C@]2(C(=O)O)C[C@H](O)[C@@H](NC(C)=O)[C@H]([C@H](O)[C@H](O)CO)O2)(CCCOCCCSCCCCCS[C@]2(C(=O)O)C[C@H](O)[C@@H](NC(C)=O)[C@H]([C@H](O)[C@H](O)CO)O2)CCCOCCSCCCCCS[C@]2(C(=O)O)C[C@H](O)[C@@H](NC(C)=O)[C@H]([C@H](O)[C@H](O)CO)O2)(C(=O)O)C[C@@H]1O`: the IC50 at Neuraminidase was 6.4 mM; in assay [1] it was 6.5 mM.
In the case of `CC(=O)N[C@H]1[C@H]([C@H](O)[C@H](O)CO)O[C@@](SCCCCCSCCCCCC(=O)NCCC[Si](CCCNC(=O)CCCCCSCCCCCS[C@]2(C(=O)O)C[C@H](O)[C@@H](NC(C)=O)[C@H]([C@H](O)[C@H](O)CO)O2)(CCCNC(=O)CCCCCSCCCCCS[C@]2(C(=O)O)C[C@H](O)[C@@H](NC(C)=O)[C@H]([C@H](O)[C@H](O)CO)O2)CCCNC(=O)CCCCCSCCCCCS[C@]2(C(=O)O)C[C@H](O)[C@@H](NC(C)=O)[C@H]([C@H](O)[C@H](O)CO)O2)(C(=O)O)C[C@@H]1O`, the IC50 against Neuraminidase was determined as 4.8 mM; in assay [1], 8.8 mM.
Take `CC(=O)N[C@H]1[C@H]([C@H](O)[C@H](O)CO)O[C@@](SCCCCCSCCCCCC(=O)NCCC[Si](CCCNC(=O)CCCCCSCCCCCS[C@]2(C(=O)O)C[C@H](O)[C@@H](NC(C)=O)[C@H]([C@H](O)[C@H](O)CO)O2)(CCCNC(=O)CCCCCSCCCCCS[C@]2(C(=O)O)C[C@H](O)[C@@H](NC(C)=O)[C@H]([C@H](O)[C@H](O)CO)O2)CCC[Si](C)(C)CCC[Si](CCCNC(=O)CCCCCSCCCCCS[C@]2(C(=O)O)C[C@H](O)[C@@H](NC(C)=O)[C@H]([C@H](O)[C@H](O)CO)O2)(CCCNC(=O)CCCCCSCCCCCS[C@]2(C(=O)O)C[C@H](O)[C@@H](NC(C)=O)[C@H]([C@H](O)[C@H](O)CO)O2)CCCNC(=O)CCCCCSCCCCCS[C@]2(C(=O)O)C[C@H](O)[C@@H](NC(C)=O)[C@H]([C@H](O)[C@H](O)CO)O2)(C(=O)O)C[C@@H]1O`: the values for the IC50 (at Neuraminidase; in assay [1]) were 2.8 mM and 8.1 mM, respectively.
